Holding throughout (format): functional, cell-based
Assay [1] addresses T1, Neuropeptide S receptor (Mus musculus, UniProt Q8BZP8).
T1 sequence (Q8BZP8 whole entry): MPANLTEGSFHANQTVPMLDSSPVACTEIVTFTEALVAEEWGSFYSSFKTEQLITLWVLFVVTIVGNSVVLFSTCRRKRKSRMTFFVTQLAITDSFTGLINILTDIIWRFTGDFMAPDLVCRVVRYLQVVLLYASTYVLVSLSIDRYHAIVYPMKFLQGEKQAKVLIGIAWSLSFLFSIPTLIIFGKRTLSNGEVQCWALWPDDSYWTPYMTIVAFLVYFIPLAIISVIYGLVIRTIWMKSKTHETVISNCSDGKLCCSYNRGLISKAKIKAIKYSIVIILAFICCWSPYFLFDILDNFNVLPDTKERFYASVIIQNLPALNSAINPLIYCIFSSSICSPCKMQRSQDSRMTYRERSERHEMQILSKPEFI
Put plainly: (§1) Agonist activity at mouse NPSR expressed in HEK293 cells assessed as induction of calcium mobilization after 30 mins. The gist of the method:
(§2)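 HEK293 lines stably expressing human NPSR Ile107 or murine NPSR were grown in DMEM with 10% FBS, 2 mM L-glutamine and hygromycin B (100 mg/L) at 37 °C, 5% CO2. Cells were plated on poly-D-lysine wells and loaded with Fluo-4 AM (3 µM), probenecid 2.5 mM and 0.01% pluronic for 30 min at 37 °C. They were then read in HBSS/20 mM HEPES with probenecid and Brilliant Black on a FlexStation at 37 °C. Peak fluorescence change was taken as % baseline and fitted logistically for potency and maximal effect. Data are mean ± sem, n≥4 in duplicate.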

The target in assay [2] is T2, Neuropeptide S receptor (Mus musculus) (UniProt Q8BZP8).
T2 sequence (whole entry): T1 sequence (Q8BZP8 whole entry)
Described as §1. The method, boiled down: as §2

Assay [3] has as its target T2, Neuropeptide S receptor (Mus musculus). Briefly: Agonist activity at mouse NPSR expressed in HEK293 cells assessed as induction of calcium mobilization after 30 mins relative to control. The gist of the method: as §2
Assay [4] has as its target T3, Neuropeptide S receptor (Homo sapiens) (UniProt Q6W5P4).
T3 sequence (whole entry): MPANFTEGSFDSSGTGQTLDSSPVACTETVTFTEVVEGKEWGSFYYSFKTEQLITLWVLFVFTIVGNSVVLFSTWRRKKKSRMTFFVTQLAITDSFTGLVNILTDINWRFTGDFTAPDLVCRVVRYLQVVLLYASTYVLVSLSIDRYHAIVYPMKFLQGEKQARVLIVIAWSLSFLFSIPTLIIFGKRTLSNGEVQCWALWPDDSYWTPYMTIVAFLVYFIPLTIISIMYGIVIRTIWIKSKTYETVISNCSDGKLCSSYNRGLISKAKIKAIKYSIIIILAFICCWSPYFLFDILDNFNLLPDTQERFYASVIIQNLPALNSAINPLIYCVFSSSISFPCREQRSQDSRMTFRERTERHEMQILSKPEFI
Briefly: (§3) Agonist activity at human NPSR Ile107 expressed in HEK293 cells assessed as induction of calcium mobilization after 30 mins. The gist of the method: as §2

In assay [5] the target is T4, Neuropeptide S receptor (Homo sapiens, UniProt Q6W5P4). The description is as §3. The method, boiled down:
as §2

Assay [6] deals with T3, Neuropeptide S receptor (Homo sapiens). Put plainly: Agonist activity at human NPSR Ile107 expressed in HEK293 cells assessed as induction of calcium mobilization after 30 mins relative to control. The gist of the method: as §2
Assay [7] shares this target. Put plainly: Agonist activity at human NPSR Asn107 expressed in HEK293 cells assessed as induction of calcium mobilization after 30 mins relative to control. The gist of the method:
(§4)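 HEK293 cells stably expressing human NPSR Asn107 were kept in DMEM with 10% FBS, 2 mM glutamine and zeocin (100 mg/L) at 37 °C, 5% CO2. Cells were seeded on poly-D-lysine plates and loaded next day with 3 µM Fluo-4 AM, 2.5 mM probenecid and 0.01% pluronic acid for 30 min at 37 °C. Assay buffer was HBSS with 20 mM HEPES, 2.5 mM probenecid and 500 µM Brilliant Black. Fluorescence was read on a FlexStation at 37 °C. Response was the maximal fluorescence change as % of baseline. Potency and maximal effect came from nonlinear regression, with mean ± sem of ≥4 experiments in duplicate.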

The target is the same in assay [8]. Put plainly: (§5) Agonist activity at human NPSR Asn107 expressed in HEK293 cells assessed as induction of calcium mobilization after 30 mins. The gist of the method: as §4
For assay [9], the target named is T4, Neuropeptide S receptor. Described as §5. The method, boiled down:
as §4

Assay [10] has as its target T2, Neuropeptide S receptor (Mus musculus). Put plainly: Agonist activity at mouse NPSR expressed in HEK293 cells assessed as induction of calcium mobilization at up to 10 uM after 30 mins. The gist of the method:
as §2

The source made the active and inactive calls. No cut-off for these calls is given here.

For the compound H-SFRNGVGSGAKKTSFRRAKQ-OH, the EC50 at Neuropeptide S receptor [1] was 1.07 nM. Besides, the Activity entry in [2] was “Dose-dependent effect”. Besides, the Emax in assay [3] was 250%.

Turning to “H-SFRNGVGTGMKKTSFQRAKS-OH [NEUROPEPTIDE S]”, the Activity result in assay [4] and in assay [8] was “Dose-dependent effect” in each case. For the same compound, the pEC50 on Neuropeptide S receptor [5] is 9.17; on Neuropeptide S receptor [9], 9.07. In addition, the Emax was 333% in [6] and 316% in [7].

Turning to `O=C(NCc1ccc(F)cc1)N1CCN2C(=O)OC(c3ccccc3)(c3ccccc3)[C@H]2C1`, the result in [10] was inactive.

`O=C(NCc1ccc(F)cc1)N1CCN2C(=O)OC(c3ccccc3)(c3ccccc3)C2C1` (single isomer, unassigned): the result in assay [10] was inactive.

`O=C(NCc1ccc(F)cc1)N1CCN2C(=O)OC(c3ccccc3)(c3ccccc3)[C@@H]2C1`: in assay [10], the outcome was inactive.

The values are drawn from ChEMBL document CHEMBL1764996, “Synthesis and separation of the enantiomers of the neuropeptide S receptor antagonist (9R/S)-3-oxo-1,1-diphenyl-tetrahydro-oxazolo[3,4-a]pyrazine-7-carboxylic acid 4-fluoro-benzylamide (SHA 68)” (J Med Chem, 2011).
